Measured values reported in ChEMBL document CHEMBL3217593, “A Bivalent Ligand Targeting the Putative Mu Opioid Receptor and Chemokine Receptor CCR5 Heterodimers: Binding Affinity versus Functional Activities” (Medchemcomm, 2013).
Active and inactive are the calls of the source. The calls are words filed in the database; no cut-off is given here.

What was measured:
[1] = target: C-C chemokine receptor type 5 (Macaca mulatta, UniProt P61813); experiment: Displacement of [125I]-MIP-1alpha from CCR5 in rhesus monkey Chem-1 cell membranes after 120 mins by liquid scintillation counting analysis
[2] = target: T1, C-C chemokine receptor type 5 (Homo sapiens, UniProt P51681); experiment: Antagonist activity at CCR5 in Gqi5 transfected human MOLT4 cells assessed as inhibition of RANTES-stimulated Ca2+ influx preincubated for 15 mins followed by […]; format: functional, cell-based, MOLT-4
How it was run: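 CCR5-MOLT-4 cells transfected with chimeric […]. Inhibition of RANTES-stimulated Ca2+ flux was measured. IC50 is the mean ± S.E.M. of three independent experiments.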
Target sequence in this assay (P51681 whole entry): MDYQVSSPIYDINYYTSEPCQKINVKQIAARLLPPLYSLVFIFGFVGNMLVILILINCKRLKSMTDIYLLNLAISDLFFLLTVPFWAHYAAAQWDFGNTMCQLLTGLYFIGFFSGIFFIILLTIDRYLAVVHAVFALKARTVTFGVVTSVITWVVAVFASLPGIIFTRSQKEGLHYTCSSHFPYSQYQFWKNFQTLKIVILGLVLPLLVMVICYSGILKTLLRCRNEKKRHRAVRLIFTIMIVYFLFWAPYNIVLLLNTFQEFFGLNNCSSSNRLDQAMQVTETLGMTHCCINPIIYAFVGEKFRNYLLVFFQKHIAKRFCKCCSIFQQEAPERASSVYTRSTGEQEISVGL

[3] = species on record: Homo sapiens; experiment: Binding affinity to CCR5/MOR in human astrocytes assessed as inhibition of R5 HIV-1 SF162 infection by measuring Tat protein expression at 1.5 uM preincubated for 30 to 60 mins followed by viral infection measured after 18 hrs by luciferase reporter gene assay; format: cell-based
How it was run: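 Human astrocytes infected with R5 HIV-1 SF162. Infectivity was read as relative Tat protein expression by luciferase-based assay at 18 h post-infection. Tested at 1.5 μM after an initial dose-response study. Values are from three independent experiments, compared against uninfected and infected controls.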

[4] = target: T2, Mu-type opioid receptor (Homo sapiens, UniProt P35372); experiment: Antagonist activity at human mu opioid receptor expressed in Gqi5 transfected CHO cells assessed as inhibition of DAMGO-stimulated Ca2+ influx preincubated for 15 mins followed by DAMGO challenge; format: functional, cell-based
T2 sequence (P35372 whole entry): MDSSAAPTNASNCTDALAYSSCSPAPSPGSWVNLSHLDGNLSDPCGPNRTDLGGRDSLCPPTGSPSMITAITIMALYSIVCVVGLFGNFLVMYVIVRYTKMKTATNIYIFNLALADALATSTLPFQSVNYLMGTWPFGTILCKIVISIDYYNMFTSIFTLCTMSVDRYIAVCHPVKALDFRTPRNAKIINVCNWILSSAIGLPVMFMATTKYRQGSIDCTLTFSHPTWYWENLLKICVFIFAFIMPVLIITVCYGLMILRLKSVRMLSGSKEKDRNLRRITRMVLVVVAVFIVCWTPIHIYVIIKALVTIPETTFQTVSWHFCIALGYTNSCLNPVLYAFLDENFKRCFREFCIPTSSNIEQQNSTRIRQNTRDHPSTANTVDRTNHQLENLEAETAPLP
How it was run: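 hMOR-CHO cells transfected with chimeric […]. Inhibition of DAMGO-stimulated Ca2+ flux was measured. IC50 is the mean ± S.E.M. of three independent experiments.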

[5] = target: T2, Mu-type opioid receptor; experiment: Agonist activity at human mu opioid receptor expressed in Gqi5 transfected CHO cells after 15 mins; format: cell-based
How it was run: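 hMOR-expressing CHO cells transfected with chimeric […] were tested for direct Ca2+ mobilization (agonist mode).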

[6] = target: T2, Mu-type opioid receptor; experiment: Displacement of [3H]-naloxone from human mu opioid receptor expressed in CHO cells after 1 hr; format: cell-based
How it was run: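 Competitive binding in hMOR-expressing CHO cells with [3H]naloxone as radioligand. Ki is the mean ± S.E.M. of three independent experiments.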

[7] = target: T1, C-C chemokine receptor type 5; experiment: Agonist activity at CCR5 in Gqi5 transfected human MOLT4 cells after 15 mins; format: cell-based; conditions: MOLT-4
How it was run: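 Ca2+ mobilization, agonist mode, in CCR5-MOLT-4 cells transfected with chimeric […]. Intracellular Ca2+ flux was read directly, with no agonist challenge.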
Target sequence in this assay (P51681 whole entry, looked up): as the sequence (P51681 whole entry) above

[8] = Cytotoxicity against human astrocytes assessed as cell viability at 100 nM by AOPI staining-based fluorescence assay; conditions: astrocyte, 0.1 µM
How it was run: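 Astroglial cell viability after exposure at 100 nM, assessed by dual green/red fluorescence labeling with AOPI.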

[9] = target: CCR5/mu opioid receptor complex (Homo sapiens) (UniProt P51681+P35372); conditions: 100 nM
Sequence of CCR5/mu opioid receptor complex (Homo sapiens) (P35372 whole entry, looked up): as the sequence (P35372 whole entry) above
Sequence of CCR5/mu opioid receptor complex (Homo sapiens) (P51681 whole entry, looked up): as the sequence (P51681 whole entry) above

CNC(=O)COCC(=O)NCCCCCCCNC(=O)COCC(=O)Nc1ccc([C@H](CCN2C3CCC2CC(n2c(C)nnc2C(C)C)C3)NC(=O)C2CCC(F)(F)CC2)cc1 (some centres undefined)
Ki [1]: 151 nM | IC50 [2]: 622 nM

O=C1CC[C@@]2(O)[C@H]3Cc4ccc(O)c5c4[C@@]2(CCN3CC2CC2)[C@H]1O5
inhibition [3]: inactive

CNC(=O)COCC(=O)NCCCCCCCNC(=O)COCC(=O)N[C@@H]1CC[C@@]2(O)[C@H]3Cc4ccc(O)c5c4[C@@]2(CCN3CC2CC2)[C@H]1O5
IC50 [4]: 37.8 nM | Activity [5]: inactive | Ki [6]: 9.2 nM

Cc1nnc(C(C)C)n1C1CC2CCC(C1)N2CC[C@H](NC(=O)C1CCC(F)(F)CC1)c1ccc(NC(=O)COCC(=O)NCCCCCCCNC(=O)COCC(=O)N[C@@H]2CC[C@@]3(O)[C@H]4Cc5ccc(O)c6c5[C@@]3(CCN4CC3CC3)[C@H]2O6)cc1 (some centres undefined)
Activity [7]: inactive | Activity [5]: inactive | Activity [8]: Non-toxic

Cc1nnc(C(C)C)n1C1CC2CCC(C1)N2CC[C@H](NC(=O)C1CCC(F)(F)CC1)c1ccc(N)cc1 (some centres undefined)
Ki [1]: 15.3 nM | IC50 [2]: 14.2 nM

CNC(=O)COCC(=O)Nc1ccc([C@H](CCN2C3CCC2CC(n2c(C)nnc2C(C)C)C3)NC(=O)C2CCC(F)(F)CC2)cc1 (some centres undefined)
IC50 [2]: 7910 nM

Cc1nnc(C(C)C)n1C1CC2CCC(C1)N2CC[C@H](NC(=O)C1CCC(F)(F)CC1)c1ccc(NC(=O)OC(C)(C)C)cc1 (some centres undefined)
IC50 [2]: 1570 nM

Cc1nnc(C(C)C)n1[C@H]1C[C@H]2CC[C@@H](C1)N2CC[C@H](NC(=O)C1CCC(F)(F)CC1)c1ccccc1
inhibition [9]: Active
